Hits are enriched below; roughly 5.8% of the tested compounds scored in any of these assays.
IDH1 mut inh: IDH1 R132H (human) inhibition | 0.18% of 70,000 active | IDH1 R132H reductase, diaphorase/resazurin fluorescence, 60 min | AID 624101 | O75874 | inhibition, % at 10 µM; in the data active = inhibition above about 34%; inconclusive = no clear call, values can overlap the other calls; inactive = below about 11%;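 note: 0% = DMSO and 100% = no enzyme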
Target sequence (O75874 whole entry R132H): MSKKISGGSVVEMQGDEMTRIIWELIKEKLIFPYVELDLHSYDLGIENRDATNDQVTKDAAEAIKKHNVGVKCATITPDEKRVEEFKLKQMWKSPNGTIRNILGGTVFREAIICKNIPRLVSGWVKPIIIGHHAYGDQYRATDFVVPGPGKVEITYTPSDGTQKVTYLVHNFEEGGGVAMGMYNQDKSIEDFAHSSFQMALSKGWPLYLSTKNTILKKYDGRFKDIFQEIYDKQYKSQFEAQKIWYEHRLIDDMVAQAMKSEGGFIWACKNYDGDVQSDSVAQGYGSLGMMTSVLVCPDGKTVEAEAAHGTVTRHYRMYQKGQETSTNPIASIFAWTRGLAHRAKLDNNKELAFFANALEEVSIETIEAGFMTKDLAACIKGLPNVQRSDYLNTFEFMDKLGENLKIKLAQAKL
KDM4C inh: blocks human GASC-1 (KDM4C) demethylase activity | 0.15% of 96,000 active | GST-KDM4C 2-372, H3K9me3 peptide, LANCE TR-FRET | Q9H3R0 | inhibition, % at 12.5 µM;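 active = mean replicate inhibition above about 25%, with at least 55% of replicates also reaching it, limit read from the data, passing the limit was not always enough; inconclusive = only one of those two conditions met; inactive = neither condition met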
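reagent = H3K9me3 peptide substrate, Fe(II), 2-oxoglutarate | system = GST-tagged GASC-1 (JMJD2C) catalytic fragment, aa 2-372 | amount = enzyme final amount 10 nM | read-out = Fall in 671/618 emission ratio as inhibition | medium = HEPES buffer, pH 7.5, plus ascorbate | schedule = 30 min reaction, 60 min detection, RT | measured by = LANCE TR-FRET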
T cruzi growth-1: blocks T. cruzi growth in NIH3T3 culture. T. cruzi beta-gal in NIH3T3, GalScreen luminescence, 90 h. inhibition, % at 8.34 µM. 5.9% of 77,000 active. AID 624255;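 active = mean inhibition above about 93%, with at least 55% of replicates each passing it, limit read from the data, passing the limit was not always enough; inconclusive = only one of those two conditions holds; inactive = neither condition holds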
Pf Dd2 inh: blocks growth of Plasmodium falciparum Dd2 parasites; activity change, % at 10 µM; P. falciparum Dd2 growth, SYBR Green, 72 h; hits give low values; 2.3% of 94,000 active; in the data active = activity change below about -80%; inconclusive = no clear call, values can overlap the other calls
T cruzi growth-2: blocks T. cruzi growth in NIH3T3 host cells; shares compounds with T cruzi growth-1; 72% of 5,600 active; T. cruzi beta-gal in NIH3T3, GalScreen luminescence, 90 h; inhibition, % at 8.35 µM;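 active = mean replicate inhibition above about 95% and at least 55% of replicates individually reaching it, limit read from the data; inconclusive = only one of the two criteria is met; inactive = neither criterion is met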
T cruzi growth-3: blocks T. cruzi growth in NIH3T3 host cells. shares compounds with T cruzi growth-1. T. cruzi beta-gal in NIH3T3, GalScreen luminescence, 90 h. inhibition, % at 2.09 µM. 21% of 5,600 active. AID 651740;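 active = mean inhibition above about 95%, with at least 55% of replicates also reaching it, limit read from the data; inconclusive = meets just one of the two conditions; inactive = meets neither condition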;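 note: plate controls were neutral control median for no effect and positive control median for full effect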
NIH3T3 tox: cytotoxicity in mouse NIH/3T3 fibroblasts; shares compounds with T cruzi growth-1; NIH/3T3 viability, CellTiter-Glo ATP luminescence, 90 h; cytotoxicity (signal decrease), % at 8.35 µM; 14% of 5,600 active; AID 651742;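 active = mean signal decrease across replicates above about 35% based on untreated-well scatter, with enough replicates individually passing, limit read from the data; inconclusive = no rule stated though some were filed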;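 note: 0% = median of neutral control wells and 100% = median of positive control wells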
NIH3T3 tox 2: kills mouse NIH/3T3 fibroblasts; inhibition, % at 24.9 µM; 56% of 5,600 active; AID 651744; shares compounds with T cruzi growth-1; NIH/3T3 viability, CellTiter-Glo ATP luminescence, 90 h;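 active = mean loss of cell viability signal at or above a set limit, and enough replicates individually reaching it; inconclusive = meets only the mean limit or only the replicate share; inactive = meets neither condition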;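 note: 0% = median of neutral control wells and 100% = median of positive control wells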
Numbers without * were called inactive; ? = inconclusive; nt = no result shown; + = active, no number.

SMILES	IDH1 mut inh	KDM4C inh	T cruzi growth-1	Pf Dd2 inh	T cruzi growth-2	T cruzi growth-3	NIH3T3 tox	NIH3T3 tox 2
C[C@H]1CCCCO[C@H](CN(C)Cc2ccc(Cl)c(Cl)c2)[C@@H](C)CN([C@@H](C)CO)C(=O)c2cc(NC(=O)Nc3ccc(F)cc3)ccc2O1	nt	-2	102*	-34	95*	112*	2	7
Cc1ccccc1-c1ccc([C@H]2[C@H]3CN(S(=O)(=O)c4cn(C)cn4)CCCCN3[C@H]2CO)cc1	nt	-2	114*	25	60	-19	19	?
COc1ccc2c3c([nH]c2c1)[C@@H](CO)N(C(C)=O)CC31CCN(C(=O)CN2CCOCC2)CC1	nt	0	nt	19	nt	nt	nt	nt
COc1cccc(-c2ccc3c(c2)O[C@@H](CN(C)C(=O)C2CCC2)[C@@H](C)CN([C@H](C)CO)S3(=O)=O)c1	0	0	44	10	nt	nt	nt	nt
CCCNC(=O)C[C@H]1CC[C@@H]2[C@H](COC[C@@H](O)CN2Cc2ccccc2F)O1	nt	-3	97*	10	40	-11	1	9
Cc1ccc(-c2ccc3c(c2)O[C@H](CN(C)C(=O)C2CCCCC2)[C@@H](C)CN([C@@H](C)CO)S3(=O)=O)cc1	nt	-2	123*	-41	102*	100*	3	104*
C/C=C/c1ccc2c(c1)O[C@@H](CN(C)C(=O)Nc1ccc(F)cc1)[C@H](C)CN([C@H](C)CO)S2(=O)=O	1	-2	11	-2	nt	nt	nt	nt
Cc1noc(C)c1S(=O)(=O)Nc1ccc2c(c1)C(=O)N([C@@H](C)CO)C[C@@H](C)[C@H](CN(C)Cc1ccc(C(F)(F)F)cc1)OCCCC[C@H](C)O2	13	-1	90	-53	nt	nt	nt	nt
C[C@@H]1CCCCO[C@@H](CN(C)S(=O)(=O)c2cccs2)[C@H](C)CN([C@H](C)CO)C(=O)c2cc(NS(=O)(=O)c3ccc(Cl)cc3)ccc2O1	3	0	92	-69	nt	nt	nt	nt
C[C@@H]1CN([C@@H](C)CO)S(=O)(=O)c2ccc(C#CC3CC3)cc2O[C@H]1CN(C)Cc1ccccc1	1	1	120*	-52	95*	76	50*	106*
Cc1cccc(-c2ccc(C3[C@@H]4CN(C(=O)C5CCCCC5)C[C@H]3N4)cc2)c1 (some centres not stated)	nt	-1	nt	-3	nt	nt	nt	nt
O=C(c1cccc(F)c1)N1CCCCN2[C@@H](CO)[C@H](c3ccc(-c4ccc(F)cc4)cc3)[C@@H]2C1	nt	nt	105*	-4	103*	35	33	106*
COc1cccc(S(=O)(=O)N(C)C[C@@H]2Oc3cc(C#CCC(C)C)ccc3S(=O)(=O)N([C@@H](C)CO)C[C@H]2C)c1	-4	0	96*	?	103*	108*	43*	78*
CC=Cc1ccc2n(c1=O)C[C@H]1[C@H](CO)[C@@H](C(=O)NCc3ccccn3)[C@@H]2N1C (mixture of isomers)	nt	1	+	nt	-18	33	-3	-14
C[C@@H]1CN([C@@H](C)CO)C(=O)c2cc(NS(=O)(=O)c3ccccc3)ccc2O[C@@H]1CN(C)CC1CC1	-2	1	-4	12	nt	nt	nt	nt
Cc1ccc(S(=O)(=O)Nc2ccc3c(c2)CC(=O)N([C@@H](C)CO)C[C@@H](C)[C@@H](CN(C)Cc2ccc4c(c2)OCO4)O3)cc1	2	-1	62	25	nt	nt	nt	nt
COc1cccc(S(=O)(=O)Nc2ccc3c(c2)[C@@H]2C[C@H](CC(=O)N(C)C)O[C@H](CO)[C@@H]2O3)c1	-3	-2	-43	-4	nt	nt	nt	nt
O=C(C1CCC1)N1CC(=O)N2[C@@H](CO)[C@@H](c3ccc(C#CCc4ccccc4)cc3)[C@@H]2C1	nt	1	nt	-47	nt	nt	nt	nt
C[C@@H]1CN([C@H](C)CO)C(=O)c2cc(C3=CCCC3)cnc2O[C@H]1CN(C)C(=O)Nc1ccc(F)cc1	nt	3	46	1	nt	nt	nt	nt
COCC#Cc1ccc([C@@H]2[C@@H](CO)N3CCCCN(Cc4cncnc4)C[C@H]23)cc1	nt	0	103*	30	29	18	-13	65*
CNC[C@H]1Oc2cc(C#Cc3cccc(F)c3)ccc2S(=O)(=O)N([C@@H](C)CO)C[C@@H]1C	0	-5	85	-49	nt	nt	nt	nt
Cc1cccc(-c2ccc([C@H]3[C@H](CO)N4CCCCN(Cc5cccnc5)C[C@@H]34)cc2)c1	nt	nt	104*	-64	106*	68	22	101*
COc1ccccc1C#Cc1ccc([C@H]2[C@H]3CN(C(=O)C4CC4)CCCCN3[C@H]2CO)cc1	nt	nt	101*	-21	100*	57	30	48*
COc1ccc([N+](=O)[O-])cc1NC(=O)CCSc1ccc(C)cc1	-1	nt	nt	nt	nt	nt	nt	nt
C[C@H]1CN([C@@H](C)CO)C(=O)c2cc(C#CCc3ccccc3)cnc2O[C@H]1CN(C)CC1CC1	-1	-1	57	-57	nt	nt	nt	nt
SMILES	IDH1 mut inh	KDM4C inh	T cruzi growth-1	Pf Dd2 inh	T cruzi growth-2	T cruzi growth-3	NIH3T3 tox	NIH3T3 tox 2
O=C(NC[C@H]1CC[C@H]2[C@H](CN2S(=O)(=O)c2ccccc2)O1)NC1CCCCC1	nt	nt	nt	8	nt	nt	nt	nt
Cc1ccc(NC(=O)CN(c2c(C)cccc2C)S(C)(=O)=O)cc1C	0	nt	nt	nt	nt	nt	nt	nt
CCN1[C@H](C(=O)OC)[C@@H](CO)[C@@H]2Cn3c(ccc(C4=CCCCC4)c3=O)[C@@H]21	nt	2	103*	-8	56	-8	14	13
C[C@@H]1CN([C@H](C)CO)C(=O)Cc2cc(NS(=O)(=O)c3ccc(Cl)cc3)ccc2O[C@@H]1CN(C)Cc1ccc2c(c1)OCO2	nt	1	99*	20	106*	38	?	42*
C[C@@H]1CN([C@H](C)CO)C(=O)Cc2cc(NC(=O)c3ccncc3)ccc2O[C@H]1CN(C)C(=O)Nc1cccc2ccccc12	-2	5	-35	35	nt	nt	nt	nt
O=C(C[C@@H]1CC[C@@H](NC(=O)Cc2ccccn2)[C@@H](CO)O1)NCCc1ccncc1	0	0	6	28	nt	nt	nt	nt

Bioassay records from PubChem BioAssay.
